We go through four compounds from ChEMBL document CHEMBL4346672, “Antimicrobial and KPC/AmpC inhibitory activity of functionalized benzosiloxaboroles” (Eur J Med Chem, 2019).

In assay [1] the test system is Bordetella bronchiseptica. Description: Antibacterial activity against Bordetella bronchiseptica ATCC 4617 assessed as diameter of zone inhibition measured after 18 hrs by CLSI disc diffusion method. Type of assay: functional. The method, boiled down: (§1)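 Disc diffusion on Mueller-Hinton II agar. Compounds dissolved in DMSO. Strains stored at -80 °C and subcultured twice on tryptic soy agar before testing. Inhibition zones read after 35 °C, 18 h.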
A general note: In agar diffusion tests the substance spreads into inoculated agar from a disc or well.

The test system of assay [2] is Klebsiella pneumoniae. Description: Antibacterial activity against Klebsiella pneumoniae ATCC 13883 assessed as fold reduction of MIC in presence of efflux pump inhibitor PAbetaN incubated for 18 hrs by broth microdilution method. Type of assay: functional. In outline: (§2)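 MICs determined with and without PAβN at 50 mg/L in Mueller-Hinton broth containing 1 mM MgSO₄. 2-fold serial dilutions per CLSI. Fold change taken from the paired MICs after 35 °C, 18 h.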

A further assay deals with Candida parapsilosis. Description: Antifungal activity against Candida parapsilosis ATCC 22019 assessed as decrease in fungal cell growth at 0.78 to 12.5 mg/L incubated for 24 hrs by CLSI broth dilution method. Type of assay: functional. As to conditions: Lodderomyces parapsilosis, ATCC 22019, 24 h. In outline: (§3)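 Yeast broth dilution in RPMI 1640 with 2% glucose, compounds in DMSO. Yeasts pre-grown on Sabouraud dextrose agar. Growth read after 35 °C, 24 h.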
A general note: Broth dilution looks for growth in wells or tubes with falling amounts of substance.

Assay [3] deals with Serratia marcescens. Nature of the assay: Antibacterial activity against Serratia marcescens ATCC 13880 assessed as fold reduction of MIC in presence of efflux pump inhibitor PAbetaN incubated for 18 hrs by broth microdilution method. The class given is functional. In outline:
as §2

A further assay deals with Enterococcus faecalis. Nature of the assay: Antibacterial activity against Enterococcus faecalis ATCC 29212 assessed as diameter of zone inhibition measured after 18 hrs by CLSI disc diffusion method. The class given is functional. In outline:
as §1

In assay [4] the test system is Klebsiella pneumoniae. As to conditions: ATCC 13883.
Assay [5] has as its system Serratia marcescens. The conditions noted are these: ATCC 13880.
For assay [6], the system named is Acinetobacter baumannii. Nature of the assay: Antibacterial activity against Acinetobacter baumannii ATCC 19606 assessed as fold reduction of MIC in presence of efflux pump inhibitor PAbetaN incubated for 18 hrs by broth microdilution method. Type of assay: functional. In outline: as §2
The test system of a further assay is Pichia kudriavzevii. Description: Antifungal activity against Candida krusei ATCC 6258 assessed as decrease in fungal cell growth at 0.78 to 12.5 mg/L incubated for 24 hrs by CLSI broth dilution method. The class given is functional. As to conditions: ATCC 6258, 24 h. The method, boiled down:
as §3

The subject of another assay is Enterococcus faecium. Nature of the assay: Antibacterial activity against Enterococcus faecium ATCC 6057 assessed as diameter of zone inhibition measured after 18 hrs by CLSI disc diffusion method. The class given is functional. In outline:
as §1

The subject of assay [7] is Proteus mirabilis. Description: Antibacterial activity against Proteus mirabilis ATCC 12453 assessed as fold reduction of MIC in presence of efflux pump inhibitor PAbetaN incubated for 18 hrs by broth microdilution method. The class given is functional. The method, boiled down:
as §2

Assay [8] has as its system Bordetella bronchiseptica. Nature of the assay: Antibacterial activity against Bordetella bronchiseptica ATCC 4617 measured after 18 hrs by CLSI broth dilution method. As to conditions: ATCC 4617, 18 h. The class given is functional. The method, boiled down:
(§4)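 Broth MIC in Mueller-Hinton II broth following CLSI, compounds dissolved in DMSO. Strains subcultured twice on tryptic soy agar before testing. Growth read after 35 °C, 18 h.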

Another assay has as its system Pseudomonas aeruginosa. Description: Antibacterial activity against Pseudomonas aeruginosa ATCC 27853 assessed as fold reduction of MIC in presence of efflux pump inhibitor PAbetaN incubated for 18 hrs microdilution method. Type of assay: functional. The method, boiled down:
as §2

In assay [9] the test system is Acinetobacter baumannii. Nature of the assay: Antibacterial activity against Acinetobacter baumannii ATCC 19606 measured after 18 hrs by CLSI broth dilution method. Type of assay: functional. As to conditions: ATCC 19606, 18 h. In outline:
as §4

Assay [10] deals with Proteus mirabilis. Nature of the assay: Antibacterial activity against Proteus mirabilis ATCC 12453 assessed as diameter of zone inhibition measured after 18 hrs by CLSI disc diffusion method. The class given is functional. In outline:
as §1

Assay [11] deals with Candida tropicalis. Description: Antifungal activity against Candida tropicalis IBA 171 assessed as decrease in fungal cell growth at 0.78 to 12.5 mg/L incubated for 24 hrs by CLSI broth dilution method. Type of assay: functional. The conditions noted are these: IBA 171, 24 h. In outline:
as §3

Assay [12] relates to Candida tropicalis. Nature of the assay: Antifungal activity against Candida tropicalis IBA 171 assessed as diameter of zone inhibition incubated for 24 hrs by CLSI disc diffusion method. The class given is functional. The method, boiled down: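 Yeast disc diffusion on Mueller-Hinton agar supplemented with 2% glucose and 0.5 mg/L methylene blue. Compounds in DMSO. Yeasts subcultured on Sabouraud dextrose agar before testing. Zones read after 35 °C, 24 h.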

Structures are written as SMILES. Values after ≈ are worked out from the molar mass of the structure shown. Active and inactive are the calls of the source.

On to `C[Si]1(C)OB(O)c2cc(F)c(CO)c(F)c21`, for which the “diameter of the inhibition zone (DIZ)” value (in [1]; in the assay with Enterococcus faecalis; in the assay on Enterococcus faecium; in the assay with Proteus mirabilis [10]; in the assay with Candida tropicalis [12]) was “inactive” in each case. For the same compound, the “fold change (FC)” value with Klebsiella pneumoniae [2] is listed as 2; in the assay on Serratia marcescens [3] it was 4; in the assay with Acinetobacter baumannii [6], 2; in the assay with Proteus mirabilis [7] it was 4; in the assay with Pseudomonas aeruginosa it was 4. In addition, the MIC – broadly, the smallest concentration in the dilution series that meets the test's criterion for growth inhibition – with Candida parapsilosis was 400 µg/mL (≈ 1640 µM); in the assay with Pichia kudriavzevii it was 400 µg/mL (≈ 1640 µM); in [8], more than 400 µg/mL; in the assay with Acinetobacter baumannii [9], 400 µg/mL (≈ 1640 µM); with Candida tropicalis [11], more than 400 µg/mL. In addition, the DIZ result in the assay with Klebsiella pneumoniae [4] and in the assay with Serratia marcescens [5] was “inactive” throughout.
For `C[Si]1(C)OB(O)c2cccc(F)c21`, in assay [1], the “diameter of the inhibition zone (DIZ)” value is “inactive”. In addition, the “fold change (FC)” value in the assay with Klebsiella pneumoniae [2] came out at 16; in the assay with Serratia marcescens [3], 4; in the assay on Acinetobacter baumannii [6], 4; in the assay with Proteus mirabilis [7], 2; with Pseudomonas aeruginosa, 16. Also, the MIC in the assay on Candida parapsilosis was 100 µg/mL (≈ 510 µM); with Pichia kudriavzevii, 50 µg/mL (≈ 255 µM); in [8] it was 200 µg/mL (≈ 1020 µM); in the assay on Acinetobacter baumannii [9], 200 µg/mL (≈ 1020 µM); in the assay on Candida tropicalis [11], 50 µg/mL (≈ 255 µM). Moreover, the “diameter of the inhibition zone (DIZ)” value with Enterococcus faecalis amounted to 13 mm; in the assay with Enterococcus faecium, 12 mm; with Proteus mirabilis [10], 16 mm; in the assay on Candida tropicalis [12], 14 mm. The DIZ result in the assay with Klebsiella pneumoniae [4] and with Serratia marcescens [5] was “inactive” each time.
For `C[Si]1(C)OB(O)c2cc(F)c(C=O)c(F)c21`, the “diameter of the inhibition zone (DIZ)” value (in assay [1]; in the assay with Enterococcus faecalis; in the assay with Enterococcus faecium; in the assay on Proteus mirabilis [10]; in the assay with Candida tropicalis [12]) was “inactive” each time. Further, the “fold change (FC)” value with Klebsiella pneumoniae [2] amounted to 4; with Serratia marcescens [3], 4; with Acinetobacter baumannii [6], 4; with Proteus mirabilis [7], 2; in the assay with Pseudomonas aeruginosa, 8. Also, the MIC in the assay with Candida parapsilosis is 25 µg/mL (≈ 103 µM); with Pichia kudriavzevii it was 25 µg/mL (≈ 103 µM); in assay [8] it was more than 400 µg/mL; against Acinetobacter baumannii [9], more than 400 µg/mL; in the assay with Candida tropicalis [11] it was 100 µg/mL (≈ 413 µM). Also, the DIZ entry in the assay with Klebsiella pneumoniae [4] and with Serratia marcescens [5] was “inactive” throughout.
`C[Si]1(C)OB(O)c2cccc(B(O)O)c21`: the “diameter of the inhibition zone (DIZ)” value (in assay [1]; with Enterococcus faecalis; in the assay on Enterococcus faecium; in the assay on Proteus mirabilis [10]; in the assay on Candida tropicalis [12]) was “inactive” in each case. In addition, the “fold change (FC)” value in the assay with Klebsiella pneumoniae [2] worked out at 4; in the assay on Serratia marcescens [3], 2; in the assay with Acinetobacter baumannii [6], 2; in the assay on Proteus mirabilis [7], 0; in the assay with Pseudomonas aeruginosa it was 4. The MIC with Candida parapsilosis was 400 µg/mL (≈ 1800 µM); in the assay on Pichia kudriavzevii, 50 µg/mL (≈ 225 µM); in assay [8], more than 400 µg/mL; against Acinetobacter baumannii [9] it was 400 µg/mL (≈ 1800 µM); in the assay with Candida tropicalis [11] it was 400 µg/mL (≈ 1800 µM). For the same compound, the DIZ result in the assay with Klebsiella pneumoniae [4] and with Serratia marcescens [5] was “inactive” in each case.
